Source: PubChem (Broad Institute)
Hits are enriched below; roughly 2% of the tested compounds scored in any of these assays.
ARNT TACC3 PPI = disruptors of ARNT/TACC3 protein interaction, primary screen, biochemical, AlphaScreen, single concentration; Transforming acidic coiled-coil-containing protein 3 (Homo sapiens), Q9Y6A5; AlphaScreen His-ARNT PAS-B/GST-TACC3 binding, luminescence; TACC3 fragment carries E629A point mutation; inhibition, % at 9.99 µM; hit rate 0.66% among 390,000;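 active = mean inhibition of replicates at least 50% and at least half of replicates each reaching 50%; inconclusive = half or more replicates reach 50% but mean below 50%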
T cruzi inh = inhibitors of intracellular T. cruzi growth, primary screen, luminescence, NIH3T3 host cells; T. cruzi beta-gal in NIH3T3, 90 h; inhibition, % (test concentration not listed); hit rate 1.4% among 300,000; AID 1885, 2009;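 active = mean inhibition across valid replicates above about 55%, limit read from the data; inconclusive = mean below that limit but half or more replicates reach it; inactive = mean below it, under half of replicates reach it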;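 note: signal also drops with host cell toxicity which is not excluded here; higher percent means less beta-gal luminescence so fewer parasites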
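Read-out: Parasite load inhibition, % | Test system: Mouse NIH/3T3 fibroblasts infected with β-gal-expressing T. cruzi Tulahuen C4 | Amount: 5,000 cells/well | Medium: DMEM, 2% fetal bovine serum | Signal: GalScreen β-gal luminescence, detergent lysis, 60 min | Timing: 3 h attach, ≥90 h co-culture | Also added: Tulahuen C4 trypomastigotes, 5000/well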
HIF act = HIF pathway transcriptional activators, primary screen, cell-based, U2OS HRE-luciferase, luminescence; activation, % at 7.5 µM (by protocol); U2OS HRE-luciferase reporter; normalized: DMSO 0%, desferrioxamine 100%; AID 1910, 2009; hit rate 0.32% among 300,000;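 active = mean activation of at least 10% of the iron chelator positive control signal, with at least half of replicates also reaching 10%; inconclusive = mean and replicate majority disagree about reaching 10%; inactive = mean and most replicates under 10%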
AI-2 QS mod = Vibrio harveyi AI-2 quorum sensing modulators, primary screen, JMH597 strain, luminescence/OD600 ratio. Vibrio harveyi JMH597 AI-2 luminescence/OD600 ratio, 9 h; stronger effect = lower value; strain lacks LuxN and CqsS sensors; 0 = neutral-control median. activity change, % at 7.5 µM. hit rate 0.4% among 300,000; in the data active = activity change below about -75%, passing the limit was not always enough; inconclusive = no clear call, values can overlap the other calls;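 note: luminescence divided by OD600 gain over 9 h not by final OD600 alone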
JMH597 growth rt = Vibrio harveyi growth inhibition, confirmation, counter-screen for AI-2 quorum sensing project, JMH597 strain, OD600 absorbance. 9 h; lacks LuxN and CqsS sensors. growth inhibition, % at 7.5 µM. hit rate 1% among 750. shares compounds with AI-2 QS mod. AID 2726, 2010;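 active = every replicate shows growth inhibition above 50%; inconclusive = at least half, but not all, replicates pass that cutoff; inactive = fewer than half of replicates pass it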
BB721 lum counter = luminescence inhibition in constitutive-on V. harveyi, confirmation, counter-screen for LuxS inhibitor project, strain BB721, luminescence readout; shares compounds with AI-2 QS mod; Vibrio harveyi BB721 luminescence, 9 h; inhibition, % at 7.5 µM; hit rate 95% among 750;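 active = inhibition above about 80% in every replicate, not just on average, limit read from the data; inconclusive = at least half of replicates past the limit, but not all; inactive = fewer than half of replicates past the limit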
BB721 growth = growth inhibition of V. harveyi BB721, confirmation, cytotoxicity control for AI-2 quorum sensing inhibitors, strain BB721, absorbance OD600; growth inhibition, % at 7.5 µM; Vibrio harveyi BB721 growth, 9 h; shares compounds with AI-2 QS mod; AID 2728, 2010; hit rate 3% among 750;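 active = every replicate shows growth inhibition above 50%; inconclusive = at least half but not all replicates above 50% inhibition; inactive = under half of replicates above 50% inhibition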
JMH597 AI-2 mod = Vibrio harveyi AI-2 signaling luminescence modulation – JMH597 strain, confirmation; Vibrio harveyi JMH597 AI-2 quorum sensing luminescence, 9 h; luxN and CqsS knockout, AI-2 only; inhibition, % at 7.5 µM; hit rate 97% among 750; shares compounds with AI-2 QS mod;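 active = every replicate shows more than 75% inhibition of signal versus neutral control wells; inconclusive = half to three quarters of replicates exceed 75% inhibition; inactive = fewer than half of replicates exceed 75% inhibition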
Of the large screens only hits and unclear results are named; the others gave an inactive call (follow-up assays come after a bar, where shown).

O=C(Cc1ccccc1)OCC(=O)c1ccc(F)cc1	none (no result: T cruzi inh, HIF act, AI-2 QS mod)
O=C(Cc1ccccc1)OCC(=O)c1ccccc1	AI-2 QS mod -80 | JMH597 growth rt inactive | BB721 lum counter 96 | BB721 growth inactive | JMH597 AI-2 mod 97
CCOc1ccc(-c2cc(C)[n+](CCO)c(-c3ccc(OCC)cc3)c2)cc1	T cruzi inh 72
CCn1nc(-c2cccs2)nc2c(=O)n(C)c(=O)nc1-2	none (no result: T cruzi inh, HIF act, AI-2 QS mod)
CCn1c(O)c(/C=N/NC(=O)c2ccccc2)c(=O)[nH]c1=S	ARNT TACC3 PPI 63
CCC(=O)N1[C@@H]2c3ccc(C4=CCCC4)c(=O)n3C[C@H]1[C@H](CO)[C@H]2C(=O)OC	none (no result: T cruzi inh, HIF act, AI-2 QS mod)
O=C(N/N=C/c1c(O)n(CCc2ccc(F)cc2)c(=O)[nH]c1=O)c1ccncc1	ARNT TACC3 PPI 65
CCCn1ncc(CN2CCCC(C(=O)c3cccc(OC)c3)C2)c1C (stereo unspecified)	T cruzi inh 68
CC(C)Cc1nnc(NC(=O)CCC(=O)N2CCC3(CC2)OCCO3)s1	HIF act 21
O=C1COc2ccc(C(=O)COC(=O)Cc3ccccc3)cc2N1	AI-2 QS mod -90 | JMH597 growth rt inactive | BB721 lum counter 96 | BB721 growth inactive | JMH597 AI-2 mod 98
CC1=CC2/C=C(\C)CCC(O)C(O)/C=C/C(=O)C23C(=O)NC(CC(C)C)C3C1C (stereo unspecified)	T cruzi inh 67
COC(=O)[C@@H]1[C@@H](CO)[C@@H]2Cn3c(ccc(C4=CCCCC4)c3=O)[C@H]1N2C(=O)CC1CC1	none (no result: T cruzi inh, HIF act, AI-2 QS mod)
N#Cc1cccc(-c2ccc([C@@H]3[C@H](CO)N4CCCCN(C(=O)Cc5cccnc5)C[C@@H]34)cc2)c1	none (no result: T cruzi inh, HIF act, AI-2 QS mod)
Oc1ccc(-[n+]2c(-c3ccccc3)cc(-c3ccccc3)cc2-c2ccccc2)cc1	none (no result: ARNT TACC3 PPI)
CCCn1cc(CN2CCCC(C(=O)c3cccc(OC)c3)C2)c(C)n1 (stereo unspecified)	none
O=C(N/N=C/c1c(O)n(-c2cccc3ccccc23)c(=O)[nH]c1=O)c1ccncc1	ARNT TACC3 PPI 68 (no result: AI-2 QS mod)
CC(C)CC#Cc1ccc([C@H]2[C@H](CO)N3CCCCN(C(=O)Cc4ccccn4)C[C@@H]23)cc1	none (no result: T cruzi inh, HIF act, AI-2 QS mod)
O=C(N/N=C/c1c(O)n(CCc2ccc(F)cc2)c(=O)[nH]c1=O)c1ccccc1	none (no result: ARNT TACC3 PPI)
COc1ccc(Cn2c(O)c(/C=N/NC(=O)c3ccccc3)c(=O)[nH]c2=O)cc1	none
COC(=O)[C@@H]1[C@@H](CO)[C@@H]2Cn3c(ccc(C4=CCCC4)c3=O)[C@H]1N2C(=O)CC1CC1	none (no result: T cruzi inh, HIF act, AI-2 QS mod)
CCOc1ccc(-c2cc(C)[n+](CCc3ccc(OC)c(OC)c3)c(-c3ccc(OCC)cc3)c2)cc1	none
CCn1nc(/C=C/c2ccccc2)nc2c(=O)n(C)c(=O)nc1-2	T cruzi inh 60, AI-2 QS mod inconclusive
COC(=O)C[C@H]1CC[C@@H]2NC[C@@H](O)COC[C@H]2O1	none (no result: T cruzi inh, HIF act, AI-2 QS mod)
COc1ccc(Cn2c(O)c(/C=N/NC(=O)c3ccncc3)c(=O)[nH]c2=O)cc1	ARNT TACC3 PPI 58
CC(=NNC(=S)N1CC2CCC(CC2)C1)c1nccs1	ARNT TACC3 PPI 72 (no result: T cruzi inh, HIF act, AI-2 QS mod)
Cc1ccc(-n2c(O)c(/C=N/NC(=O)c3ccncc3)c(=O)[nH]c2=O)cc1C	ARNT TACC3 PPI 62
Clc1ccc(C[n+]2c(-c3ccccc3)cc(-c3ccccc3)cc2-c2ccccc2)cc1	T cruzi inh 56
COc1cc2c(cc1OC)-c1c(OC)c(OC)cc3c1C(C2)N(C)CC3 (stereo unspecified)	none
CCCc1nnc(NC(=O)CCC(=O)N2CCC3(CC2)OCCO3)s1	none
Cc1ccc(C(c2nnnn2Cc2ccccc2)N2CC=C(c3ccc(F)cc3)CC2)cc1 (stereo unspecified)	T cruzi inh 65
N#Cc1cccc(-c2ccc([C@H]3[C@H](CO)N4CCCCN(C(=O)Cc5ccccc5)C[C@@H]34)cc2)c1	none (no result: T cruzi inh, HIF act, AI-2 QS mod)
COC(=O)[C@@H]1[C@@H](CO)[C@@H]2Cn3c(ccc(C4=CCCC4)c3=O)[C@H]1N2Cc1ccccn1	none (no result: T cruzi inh, HIF act, AI-2 QS mod)
C[n+]1c(-c2ccccc2)cc(-c2ccc(O)cc2)cc1-c1ccccc1	none
COC(=O)[C@H]1[C@H](CO)[C@H]2Cn3c(ccc(-c4ccccc4)c3=O)[C@@H]1N2CC1CCOCC1	none (no result: T cruzi inh, HIF act, AI-2 QS mod)
COc1ccc(C#Cc2ccc([C@@H]3[C@H]4CN(C(=O)Cc5ccncc5)CCCCN4[C@H]3CO)cc2)cc1	none (no result: T cruzi inh, HIF act, AI-2 QS mod)
O=C(Cc1ccccn1)N1CCCCN2[C@H](CO)[C@H](c3ccc(C#Cc4ccccc4)cc3)[C@@H]2C1	none (no result: T cruzi inh, HIF act, AI-2 QS mod)
Cc1cc(-c2ccccc2)cc(-c2ccccc2)[n+]1CCc1ccccc1	T cruzi inh 59
COc1cccc(C(=O)C2CCCN(Cc3ccc4nsnc4c3)C2)c1 (stereo unspecified)	HIF act 243
COc1ccc(OC)c(NC2=NCCCS2)c1	HIF act 37
COc1ccc(C#Cc2ccc([C@H]3[C@@H](CO)N4CCCCN(C(=O)Cc5cccnc5)C[C@@H]34)cc2)cc1	none (no result: T cruzi inh, HIF act, AI-2 QS mod)
COc1c2c(cc3c1OCO3)CCN(C)C2	none (no result: T cruzi inh, HIF act, AI-2 QS mod)
Fc1ccc(Cn2nnnc2C(c2ccc(Cl)cc2)N2CC=C(c3ccc(F)cc3)CC2)cc1 (stereo unspecified)	T cruzi inh 69 (no result: ARNT TACC3 PPI)
O=C(N/N=C/c1c(O)n(Cc2ccccc2)c(=O)[nH]c1=O)c1ccccc1O	ARNT TACC3 PPI 63
Fc1ccc(C[n+]2c(-c3ccccc3)cc(-c3ccccc3)cc2-c2ccccc2)cc1	T cruzi inh 55 (no result: ARNT TACC3 PPI)
CCn1cc(CN2CCCC(C(=O)c3cccc(OC)c3)C2)c(C)n1 (stereo unspecified)	T cruzi inh 58
O=C(N/N=C/c1c(O)n(CCc2ccccc2)c(=O)[nH]c1=O)c1ccncc1	ARNT TACC3 PPI 74
Cc1ccccc1-c1ccc([C@@H]2[C@H](CO)N3CCCCN(C(=O)Cc4ccccn4)C[C@@H]23)cc1	none (no result: T cruzi inh, HIF act, AI-2 QS mod)
